Experimental data: ChEMBL document CHEMBL5316295, “Systematic Design of Adenosine Analogs as Inhibitors of a Clostridioides difficile-Specific DNA Adenine Methyltransferase Required for Normal Sporulation and Persistence” (J Med Chem, 2023)
The source made the active and inactive calls. The calls are words filed in the database; no cut-off is given here.

Columns and labels:
[1] = target: Protein arginine N-methyltransferase 1 (Homo sapiens) (UniProt Q99873); assay: (§1) Inhibition of PRMT1 (unknown origin) using histone H4 as substrate and 3H-SAM as cosubstrate at 10 uM pretreated with compound for 20 mins in presence of histone H4 followed by cosubstrate addition and measured after 1 hr; details: time 80.0 min
Protein arginine N-methyltransferase 1 (Homo sapiens), sequence (Q99873 whole entry, looked up): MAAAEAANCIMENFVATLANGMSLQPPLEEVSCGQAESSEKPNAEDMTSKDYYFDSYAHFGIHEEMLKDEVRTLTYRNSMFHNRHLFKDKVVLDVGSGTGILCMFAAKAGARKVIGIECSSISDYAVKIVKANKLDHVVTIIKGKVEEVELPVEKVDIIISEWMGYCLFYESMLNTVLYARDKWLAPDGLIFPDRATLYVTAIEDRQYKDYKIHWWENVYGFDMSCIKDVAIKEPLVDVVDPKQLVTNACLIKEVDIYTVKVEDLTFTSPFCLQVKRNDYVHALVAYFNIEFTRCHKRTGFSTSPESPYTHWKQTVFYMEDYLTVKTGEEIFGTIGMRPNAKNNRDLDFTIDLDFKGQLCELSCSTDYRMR
Procedure, shortened: (§2)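 Enzymes (DOT1L 1 nM; EZH2, G9a, PRMT1 5 nM) mixed with substrate (0.05 mg/mL oligonucleosomes for DOT1L; 0.05 mg/mL core histone for EZH2; 5 μM H3 1–21 peptide for G9a; 5 μM H4 for PRMT1). Compound (10 μM) added for 20 min at room temperature, then 1 μM ³H-SAM for 1 h at 30 °C; filter-paper read-out. Triplicates, mean ± SD.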

[2] = target: T1, Histone-lysine N-methyltransferase EHMT2 (Homo sapiens) (UniProt Q96KQ7); assay: as §1, with “human G9a (913 to 1193 residues) expressed in Escherichia coli BL21 (DE3)-gold cells” for “PRMT1 (unknown origin)”, “H3 (1 to 21 residues)” for “H4”; details: time 80.0 min; procedure, shortened: as §2
T1 sequence (whole entry): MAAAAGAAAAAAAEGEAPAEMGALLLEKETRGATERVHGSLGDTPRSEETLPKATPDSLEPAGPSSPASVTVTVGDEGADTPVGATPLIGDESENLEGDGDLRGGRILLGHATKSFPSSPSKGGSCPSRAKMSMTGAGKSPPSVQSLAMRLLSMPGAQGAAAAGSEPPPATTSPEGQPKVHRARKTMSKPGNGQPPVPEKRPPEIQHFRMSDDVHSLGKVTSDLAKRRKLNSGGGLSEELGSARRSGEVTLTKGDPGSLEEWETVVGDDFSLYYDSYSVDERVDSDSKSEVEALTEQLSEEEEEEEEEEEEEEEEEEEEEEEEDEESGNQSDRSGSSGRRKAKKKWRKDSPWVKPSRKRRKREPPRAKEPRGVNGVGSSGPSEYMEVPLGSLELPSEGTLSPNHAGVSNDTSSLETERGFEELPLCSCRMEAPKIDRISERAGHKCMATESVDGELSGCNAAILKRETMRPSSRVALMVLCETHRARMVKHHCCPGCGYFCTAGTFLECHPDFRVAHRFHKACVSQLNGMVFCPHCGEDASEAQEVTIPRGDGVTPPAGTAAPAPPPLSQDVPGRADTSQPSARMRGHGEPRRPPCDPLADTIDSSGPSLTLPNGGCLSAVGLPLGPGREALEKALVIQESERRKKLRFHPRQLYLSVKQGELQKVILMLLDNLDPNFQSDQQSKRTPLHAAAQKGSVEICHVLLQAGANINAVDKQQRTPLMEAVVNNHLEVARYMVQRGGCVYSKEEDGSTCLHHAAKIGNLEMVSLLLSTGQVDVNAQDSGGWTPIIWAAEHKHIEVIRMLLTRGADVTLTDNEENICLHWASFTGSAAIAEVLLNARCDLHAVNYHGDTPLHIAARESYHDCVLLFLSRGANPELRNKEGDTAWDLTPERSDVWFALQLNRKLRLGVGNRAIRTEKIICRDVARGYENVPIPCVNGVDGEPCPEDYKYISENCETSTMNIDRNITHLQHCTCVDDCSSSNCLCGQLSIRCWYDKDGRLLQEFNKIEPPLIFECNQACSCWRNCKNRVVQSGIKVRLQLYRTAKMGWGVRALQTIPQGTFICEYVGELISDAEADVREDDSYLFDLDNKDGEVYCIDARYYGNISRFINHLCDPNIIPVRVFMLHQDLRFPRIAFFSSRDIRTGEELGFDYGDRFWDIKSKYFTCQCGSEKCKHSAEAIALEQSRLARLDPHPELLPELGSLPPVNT

[3] = target: Histone-lysine N-methyltransferase, H3 lysine-79 specific (Homo sapiens) (UniProt Q8TEK3); assay: Inhibition of human DOT1L using oligonucleosome as substrate and 3H-SAM as cosubstrate at 10 uM pretreated with compound for 20 mins in presence of oligonucleosome followed by cosubstrate addition and measured after 1 hr; details: time 80.0 min; procedure, shortened: as §2
Histone-lysine N-methyltransferase, H3 lysine-79 specific (Homo sapiens), sequence (Q8TEK3 whole entry, looked up): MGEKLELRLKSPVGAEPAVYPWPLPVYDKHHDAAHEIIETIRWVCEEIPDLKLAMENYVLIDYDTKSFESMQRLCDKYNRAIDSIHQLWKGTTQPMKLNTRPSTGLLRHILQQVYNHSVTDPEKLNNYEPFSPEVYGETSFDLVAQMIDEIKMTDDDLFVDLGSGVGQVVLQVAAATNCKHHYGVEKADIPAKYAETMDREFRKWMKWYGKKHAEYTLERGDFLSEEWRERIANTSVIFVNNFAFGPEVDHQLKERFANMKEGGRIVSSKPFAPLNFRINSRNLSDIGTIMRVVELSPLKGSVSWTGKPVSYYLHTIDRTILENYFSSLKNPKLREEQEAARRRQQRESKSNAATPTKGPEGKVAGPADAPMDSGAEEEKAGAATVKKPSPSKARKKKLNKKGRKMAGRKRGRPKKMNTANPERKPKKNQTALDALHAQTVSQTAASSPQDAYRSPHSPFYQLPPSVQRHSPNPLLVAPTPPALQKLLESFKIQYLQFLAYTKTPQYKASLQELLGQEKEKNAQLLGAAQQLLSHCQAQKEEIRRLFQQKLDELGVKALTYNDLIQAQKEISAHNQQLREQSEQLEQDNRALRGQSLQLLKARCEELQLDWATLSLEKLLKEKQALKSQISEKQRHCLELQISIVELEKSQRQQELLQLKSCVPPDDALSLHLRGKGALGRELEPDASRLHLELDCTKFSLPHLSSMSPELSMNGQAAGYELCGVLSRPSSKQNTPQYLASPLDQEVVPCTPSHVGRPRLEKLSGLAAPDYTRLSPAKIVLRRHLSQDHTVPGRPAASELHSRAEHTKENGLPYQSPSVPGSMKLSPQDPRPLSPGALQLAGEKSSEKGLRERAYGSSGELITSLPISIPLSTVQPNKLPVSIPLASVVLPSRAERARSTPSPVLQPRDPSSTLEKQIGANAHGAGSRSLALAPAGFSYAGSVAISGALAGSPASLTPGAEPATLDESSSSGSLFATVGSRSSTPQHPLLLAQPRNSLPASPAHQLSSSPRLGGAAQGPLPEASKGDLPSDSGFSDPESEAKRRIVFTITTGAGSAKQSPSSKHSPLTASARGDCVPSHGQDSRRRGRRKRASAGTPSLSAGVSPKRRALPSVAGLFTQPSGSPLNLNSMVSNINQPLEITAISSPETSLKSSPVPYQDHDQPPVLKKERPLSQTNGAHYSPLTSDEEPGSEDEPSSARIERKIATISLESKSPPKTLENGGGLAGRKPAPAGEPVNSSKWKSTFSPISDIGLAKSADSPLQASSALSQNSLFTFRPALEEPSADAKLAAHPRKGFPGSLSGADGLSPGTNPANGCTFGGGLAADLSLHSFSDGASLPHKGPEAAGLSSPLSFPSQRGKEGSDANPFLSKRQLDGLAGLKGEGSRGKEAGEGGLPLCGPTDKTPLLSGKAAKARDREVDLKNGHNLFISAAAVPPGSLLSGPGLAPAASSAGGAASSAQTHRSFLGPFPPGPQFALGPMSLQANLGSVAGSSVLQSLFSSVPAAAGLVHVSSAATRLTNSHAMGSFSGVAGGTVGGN

[4] = Binding affinity to Clostridioides difficile-specific DNA adenine methyltransferase PDB 7RFM by MicroCal PEAQ ITC analysis
Procedure, shortened: (§3)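 CamA (pXC2184 construct) in 325 mM NaCl, 20 mM Tris–HCl pH 7.5, 0.5 mM TCEP, 10% DMSO at 25 °C; 200–900 μM compound titrated into 20–60 μM protein (0.2 μL initial injection then 18 × 2 μL; reverse titration for poorly soluble compounds). Data fitted to a one-site model with offset subtracted to obtain K_D.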

[5] = (§4) Inhibition of Clostridioides difficile-specific DNA adenine methyltransferase PDB 7RFM using 5'-CGA TTC AAA AAG TCC CAA G-3' and 3'-GCT AAG TTT TTC AGG GTT C-5' as substrate and SAM as cosubstrate preincubated for 5 mins followed by substrate and cosubstrate addition and measured after 3 mins by MTase-Glo assay
Procedure, shortened: (§5)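 Then 2.5 μM 19-bp dsDNA and 40 μM SAM were added, 3 min at ~22 °C, TFA quench (0.1%). Luminescent SAH readout against a serially diluted SAH standard curve; IC50 and Hill slope reported.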

[6] = Binding affinity to Clostridioides difficile-specific DNA adenine methyltransferase by MicroCal PEAQ ITC analysis
Procedure, shortened: (§6)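 Test compound (200–900 μM) titrated into CamA (20–60 μM) at 25 °C in 325 mM NaCl, 20 mM Tris–HCl pH 7.5, 0.5 mM TCEP, 10% DMSO; 0.2 μL initial plus 18 × 2 μL injections. Reverse titration used for poorly soluble compounds. Data fitted to a one-site model with offset subtracted; K_D, ΔH, −TΔS and ΔG derived from the fit.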

[7] = Binding affinity to Clostridioides difficile-specific DNA adenine methyltransferase by MicroCal PEAQ-ITC instrument analysis
[8] = as §4, with “mediated methylation” for “PDB 7RFM”, “MTase glo” for “MTase-Glo”
[9] = as §4, with “8CXS” for “7RFM”
Procedure, shortened: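 Reaction started with 2.5 μM dsDNA and 40 μM SAM (final), run 3 min, then quenched with 0.1% TFA. SAH measured by MTase-Glo luminescence against an SAH standard curve.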

[10] = Binding affinity to Clostridioides difficile-specific DNA adenine methyltransferase PDB 8CXS by MicroCal PEAQ ITC analysis; procedure, shortened: as §6
Clostridioides difficile [11] = assay: Inhibition of Clostridioides difficile-specific DNA adenine methyltransferase mediated methylation using 5'-CGA TTC AAA AAG TCC CAA G-3' and 3'-GCT AAG TTT TTC AGG GTT C-5' as substrate and SAM as cosubstrate at 1 to 10 uM preincubated for 5 mins followed by substrate and cosubstrate addition and measured after 3 mins by MTase glo assay; details: dose 1-10 µM, time 8.0 min
[12] = Binding affinity to Clostridioides difficile-specific DNA adenine methyltransferase PDB 7RFL by MicroCal PEAQ ITC analysis; procedure, shortened: as §3
[13] = as §4, with “7RFL” for “7RFM”; procedure, shortened: as §5
Clostridioides difficile [14] = assay: Inhibition of Clostridioides difficile-specific DNA adenine methyltransferase using 5'-CGA TTC AAA AAG TCC CAA G-3' and 3'-GCT AAG TTT TTC AGG GTT C-5' as substrate and SAM as cosubstrate at 50 uM preincubated for 5 mins followed by substrate and cosubstrate addition and measured after 3 mins by MTase-Glo assay; details: time 8.0 min
[15] = target: mRNA (2'-O-methyladenosine-N(6)-)-methyltransferase (Homo sapiens) (UniProt Q9H4Z3); assay: Inhibition of human PCIF1 using m7GpppAmG as substrate and SAM as cosubstrate at 10 uM incubated for 15 mins
mRNA (2'-O-methyladenosine-N(6)-)-methyltransferase (Homo sapiens), sequence (Q9H4Z3 whole entry): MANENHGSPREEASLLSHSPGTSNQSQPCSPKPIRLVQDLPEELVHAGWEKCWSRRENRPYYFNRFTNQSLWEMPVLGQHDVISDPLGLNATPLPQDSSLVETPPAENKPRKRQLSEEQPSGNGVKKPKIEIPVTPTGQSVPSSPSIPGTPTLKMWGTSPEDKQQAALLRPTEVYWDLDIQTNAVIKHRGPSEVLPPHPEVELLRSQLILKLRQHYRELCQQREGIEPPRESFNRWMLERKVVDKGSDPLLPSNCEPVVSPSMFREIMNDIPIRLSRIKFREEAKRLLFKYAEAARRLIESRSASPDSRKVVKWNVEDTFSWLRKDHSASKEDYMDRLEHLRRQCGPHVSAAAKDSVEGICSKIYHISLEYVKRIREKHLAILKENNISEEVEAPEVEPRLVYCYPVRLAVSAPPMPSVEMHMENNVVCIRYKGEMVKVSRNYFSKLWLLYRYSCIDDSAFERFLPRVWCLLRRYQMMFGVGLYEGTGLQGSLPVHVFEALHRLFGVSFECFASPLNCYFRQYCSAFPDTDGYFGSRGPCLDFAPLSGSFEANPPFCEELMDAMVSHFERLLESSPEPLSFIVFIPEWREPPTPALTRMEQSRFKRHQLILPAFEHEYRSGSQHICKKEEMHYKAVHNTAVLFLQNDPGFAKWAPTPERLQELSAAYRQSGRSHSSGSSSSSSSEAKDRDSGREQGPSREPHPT
Procedure, shortened: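 Enzyme 0.1 μM with 5 μM RNA, 30 μM SAM and 10 μM inhibitor at ~22 °C in 50 mM Tris–HCl pH 7.5, 100 mM NaCl, 1 mM DTT, 0.25% DMSO. PCIF1 run 15 min with capped RNA; MettL5-Trm112 run 1 h with ssRNA.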

[16] = target: T2, DNA adenine methylase (Escherichia coli K-12) (UniProt P0AEE8); assay: Inhibition of Escherichia coli Dam using 5'-CCG CGG ATC CTG CT-3' and 3'-GGC GCC TAG GAC GA-5' as substrate and SAM as cosubstrate at 10 uM incubated for 5 mins
T2 sequence (whole entry): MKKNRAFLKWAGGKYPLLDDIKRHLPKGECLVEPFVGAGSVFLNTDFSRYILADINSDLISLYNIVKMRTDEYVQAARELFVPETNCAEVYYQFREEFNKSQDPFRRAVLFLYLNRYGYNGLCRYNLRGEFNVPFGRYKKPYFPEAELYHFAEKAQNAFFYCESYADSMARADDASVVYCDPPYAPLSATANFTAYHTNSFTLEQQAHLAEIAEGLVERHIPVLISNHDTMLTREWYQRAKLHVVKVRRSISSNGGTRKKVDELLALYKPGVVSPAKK
Procedure, shortened: (§7)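 Conditions were enzyme 0.1 μM, DNA 5 μM, SAM 30 μM, inhibitor 10 μM, at ~22 °C in 50 mM Tris–HCl pH 7.5, 100 mM NaCl, 1 mM DTT, 0.25% DMSO, run 5 min. Substrate and SAM levels were above K_M.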

[17] = Binding affinity to Clostridioides difficile-specific DNA adenine methyltransferase PDB 7RFK by MicroCal PEAQ ITC analysis; procedure, shortened: as §3
[18] = target: DNMT3A-DNMT3L (Mus musculus) (UniProt O88508+Q9CWR8); assay: Inhibition of mouse DNMT3A/DNMT3L using 5'-G CATGCGTTCTAATTAGAAUGCATG-3' and 3'-GTA CGS AAG ATT AAT CTT GCG TAC G-5' as substrate and SAM as cosubstrate at 10 uM incubated for 1 hr; type: protein-complex assay
DNMT3A-DNMT3L (Mus musculus), sequence (Q9CWR8 whole entry, looked up, other chains not shown): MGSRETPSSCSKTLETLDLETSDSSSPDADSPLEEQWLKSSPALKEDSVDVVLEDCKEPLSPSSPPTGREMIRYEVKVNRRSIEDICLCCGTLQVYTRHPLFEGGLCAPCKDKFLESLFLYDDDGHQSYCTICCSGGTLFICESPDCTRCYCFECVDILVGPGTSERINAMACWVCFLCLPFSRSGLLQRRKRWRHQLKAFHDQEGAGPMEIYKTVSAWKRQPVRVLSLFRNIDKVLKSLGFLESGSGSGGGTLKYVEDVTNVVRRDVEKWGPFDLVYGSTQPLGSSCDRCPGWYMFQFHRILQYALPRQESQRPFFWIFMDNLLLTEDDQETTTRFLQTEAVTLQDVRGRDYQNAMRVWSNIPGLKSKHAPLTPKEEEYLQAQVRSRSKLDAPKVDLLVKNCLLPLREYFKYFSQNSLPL
Procedure, shortened: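 Dnmt3a-3L (0.5 μM) with 5 μM dsDNA, 25 μM SAM and 10 μM inhibitor in 20 mM Tris pH 7.5, 40 mM NaCl, 4 mM DTT, 20% glycerol, run 1 h at 37 °C.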

Caulobacter vibrioides = assay: Inhibition of Caulobacter vibrioides CcrM using 5'-CGA TTC AAA AAG TCC CAA G-3' and 3'-GCT AAG TTT TTC AGG GTT C-5' as substrate and SAM as cosubstrate at 10 uM incubated for 5 mins; procedure, shortened: as §7
[19] = as §4, with “7RFK” for “7RFM”; procedure, shortened: as §5
Clostridioides difficile [20] = assay: Binding affinity to Clostridioides difficile-specific DNA adenine methyltransferase assessed as change in enthalpy by MicroCal PEAQ-ITC instrument analysis; procedure, shortened: as §6

| Structure (SMILES) | Kd [7] [µM] | IC50 [8] [µM] | also measured |
| --- | --- | --- | --- |
| Nc1ncnc2c1ncn2[C@@H]1O[C@H](CSCC[C@H](N)C(=O)O)[C@@H](O)[C@H]1O | – | – | inhibition [1]: Active; inhibition [2]: Active; inhibition [3]: Active |
| CC(C)N(CCCNC(=O)Nc1ccc(C(C)(C)C)cc1)C[C@H]1O[C@@H](n2ccc3c(N)ncnc32)[C@H](O)[C@@H]1O | – | – | Kd [4]: 18 µM; IC50 [5]: 43 µM |
| Nc1ncnc2c1ncn2[C@@H]1O[C@H](CO)[C@@H](O)[C@H]1O [ADENOSINE] | – | – | Kd [6]: > 70 µM |
| Nc1ccc(CCNc2ncnc3c2ncn3[C@@H]2O[C@H](CO)[C@@H](O)[C@H]2O)cc1 | 18 | – | – |
| OC[C@H]1O[C@@H](n2cnc3c(NCCc4ccccc4)ncnc32)[C@H](O)[C@@H]1O | 2.9 | 2.5 | – |
| OC[C@H]1O[C@@H](n2cnc3c(NCc4ccccc4)ncnc32)[C@H](O)[C@@H]1O [N6-BENZYLADENOSINE] | 13 | 15 | – |
| CC(C)(C)OC(=O)N1CCC(CNc2ncnc3c2ncn3[C@@H]2O[C@H](CO)[C@@H](O)[C@H]2O)CC1 | 1.1 | 2 | – |
| CSC[C@H]1O[C@@H](n2cnc3c(N)ncnc32)[C@H](O)[C@@H]1O [METHYLTHIOADENOSINE] | 11 | 18 | IC50 [9]: 18 µM; Kd [10]: 10 µM |
| OC[C@H]1O[C@@H](n2cnc3c(NCCCCCc4ccccc4)ncnc32)[C@H](O)[C@@H]1O | 1.3 | 1.3 | – |
| CC(C)(C)OC(=O)NCCC1CCN(c2ncnc3c2ncn3[C@@H]2O[C@H](CO)[C@@H](O)[C@H]2O)CC1 | – | – | inhibition (Clostridioides difficile [11]): inactive |
| OC[C@H]1O[C@@H](n2cnc3c(NCCCC4CCNCC4)ncnc32)[C@H](O)[C@@H]1O | – | 3.8 | – |
| OC[C@H]1O[C@@H](n2cnc3c(N[C@H]4CCc5ccccc54)ncnc32)[C@H](O)[C@@H]1O | 49 | 43 | – |
| OC[C@H]1O[C@@H](n2cnc3c(NCc4ccc(O)cc4)ncnc32)[C@H](O)[C@@H]1O | 5.3 | 4.8 | – |
| CC(C)(C)OC(=O)N1CCC2(CCN(c3ncnc4c3ncn4[C@@H]3O[C@H](CO)[C@@H](O)[C@H]3O)CC2)C1 | – | – | inhibition (Clostridioides difficile [11]): inactive |
| CC(C)N(CCCNC(=O)Nc1ccc(C(C)(C)C)cc1)C[C@H]1O[C@@H](n2cc(Br)c3c(N)ncnc32)[C@H](O)[C@@H]1O | – | – | Kd [12]: 6.3 µM; IC50 [13]: 4.7 µM; inhibition (Clostridioides difficile [14]): Active |
| Nc1ncnc2c1ncn2[C@@H]1O[C@H](C[C@@H](N)CC[C@H](N)C(=O)O)[C@@H](O)[C@H]1O [SINEFUNGIN] | – | – | inhibition [15]: Active; inhibition [16]: Active; Kd [17]: 23 µM; inhibition [18]: Active; inhibition (Caulobacter vibrioides): Active; IC50 [19]: 24 µM |
| Nc1ccc(CNc2ncnc3c2ncn3[C@@H]2O[C@H](CO)[C@@H](O)[C@H]2O)cc1 | 14 | 10 | deltaH (Clostridioides difficile [20]): -12.2 kcal/mol |
| Nc1ccc(CCCNc2ncnc3c2ncn3[C@@H]2O[C@H](CO)[C@@H](O)[C@H]2O)cc1 | 1.5 | 1.4 | – |
| OC[C@H]1O[C@@H](n2cnc3c(NCCCCc4ccccc4)ncnc32)[C@H](O)[C@@H]1O | 1.6 | 1.6 | – |
| OC[C@H]1O[C@@H](n2cnc3c(NCCCc4ccccc4)ncnc32)[C@H](O)[C@@H]1O | 0.5 | 0.7 | – |
